Experimental data as given in ChEMBL document CHEMBL1122051 (J Med Chem, 1982).

Columns and labels:
L5178Y [1] = assay: Inhibitory activity against murine tumor cells (L5178Y/R); type: functional, Mus musculus
In short: (§1)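 L5178Y murine leukemia cells, MTX-sensitive (S) and MTX-resistant (R), kept in log-phase growth at 37 °C in RPMI-1640 with 10% fetal calf serum and 1% penicillin-streptomycin. Doubling times were 11-12 h (S) and 15-18 h (R). Cells seeded at 4.0-6.0 × 10^4 cells/mL, duplicate wells, at least six concentrations, final DMSO <2%. Untreated and DMSO controls included; cells counted by Coulter counter.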

L5178Y [2] = assay: Inhibitory activity against murine tumor cells (L5178Y/S); type: functional, Mus musculus; in short: as §1
L5178Y [3] = assay: Inhibitory action against murine tumor cells (L5178Y/R); type: functional, Mus musculus; in short: as §1
L5178Y [4] = assay: Inhibitory action against murine tumor cells (L5178Y/S); type: functional, Mus musculus; in short: as §1
[5] = Partition coefficient (logP); type: physicochemical; conditions: octanol/water
In short: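 Octanol/water partitioning. The protonated form was partitioned between octanol and 0.1 N HCl. The neutral form was partitioned between octanol and 0.1 N NaOH.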

Structure (SMILES)	Log 1/C (L5178Y [1])	Log 1/C (L5178Y [2])	Log 1/C (L5178Y [3])	Log 1/C (L5178Y [4])	logP [5]
Nc1ncc(Cc2cccc(Br)c2)c(N)n1	4.12	5.52			
CC(=O)Nc1ccc(Cc2cnc(N)nc2N)cc1[N+](=O)[O-]	3.2	5.11			
COc1cccc(Cc2cnc(N)nc2N)c1	3.63	5.06			
COc1ccc(Cc2cnc(N)nc2N)cc1	3.52	5.1			
CC(=O)Nc1ccc(Cc2cnc(N)nc2N)cc1	3.23	5.12			
Nc1ncc(Cc2ccc(Br)cc2)c(N)n1	3.98	5.38			
CN(C)c1ccc(Cc2cnc(N)nc2N)cc1	4.02	4.95			
Cc1cccc(Cc2cnc(N)nc2N)c1	4.15	5.5			
Nc1ncc(Cc2ccc([N+](=O)[O-])cc2)c(N)n1	3.67	5.18			
Nc1ccc(Cc2cnc(N)nc2N)cc1	3.58	4.65			
Nc1ncc(Cc2ccc(OC(F)(F)F)cc2)c(N)n1	4.46	5.24			
Nc1ncc(Cc2cccc(F)c2)c(N)n1	3.61	5.27			
Nc1ncc(Cc2ccc(F)cc2)c(N)n1	3.9	5.48			
Nc1ncc(Cc2cccc(C(F)(F)F)c2)c(N)n1	4.37	5.63			
Nc1ncc(Cc2ccccc2)c(N)n1	3.88	5.24			
Nc1ncc(Cc2cccc(OCc3ccccc3)c2)c(N)n1	4.7	5.91			
COc1ccc(Cc2cnc(N)nc2N)cc1C(F)(F)F	4.39	5.85			
Nc1ncc(Cc2ccc(O)c(O)c2)c(N)n1	4.94	5.06			
Nc1ncc(Cc2ccc(Cl)cc2)c(N)n1	4.56	5.37			
CCCCOCc1cccc(Cc2cnc(N)nc2N)c1	3.93	5.74			
CCCCCCCOc1cccc(Cc2cnc(N)nc2N)c1	4.61	5.1			
COc1cc(Cc2cnc(N)nc2N)cc(OC)c1	3.83	5.47			

Structure (SMILES)	Log 1/C (L5178Y [1])	Log 1/C (L5178Y [2])	Log 1/C (L5178Y [3])	Log 1/C (L5178Y [4])	logP [5]
Nc1ncc(Cc2cccc(I)c2)c(N)n1	4.36	5.86			
Nc1ncc(Cc2cccc(O)c2)c(N)n1	3.09	4.89			
CCCCCCCOc1ccc(Cc2cnc(N)nc2N)cc1	5.67	5.13			
NC(=O)COc1cccc(Cc2cnc(N)nc2N)c1			3.14	4.91	
CCCCCCCCOc1cccc(Cc2cnc(N)nc2N)c1	4.92	5.12			
COCCOc1cccc(Cc2cnc(N)nc2N)c1	3.7	5.2			
COCCOc1ccc(Cc2cnc(N)nc2N)cc1OCCOC	3.28	5.06			
COCc1cccc(Cc2cnc(N)nc2N)c1	3.65	5.28			
CCCCCCOc1cccc(Cc2cnc(N)nc2N)c1	5.16	5.3			
Nc1ncc(Cc2cc(CO)cc(CO)c2)c(N)n1	2.49	3.79			
CCCCCCOc1ccc(Cc2cnc(N)nc2N)cc1	5.48	5.47			
CCCCOc1cccc(Cc2cnc(N)nc2N)c1	4.99	5.74			
Nc1ncc(Cc2cccc(CO)c2)c(N)n1	2.98	4.97			
CCCCOc1ccc(Cc2cnc(N)nc2N)cc1	4.83	5.37			
CC1(C)N=C(N)N=C(N)N1c1ccc(CCCCc2ccc(S(=O)(=O)F)cc2Cl)c(Cl)c1					2.4
Cc1ccc(Cc2cnc(N)nc2N)cc1	4.21	5.26			
Nc1ncc(Cc2cccc(Cl)c2)c(N)n1	3.85	5.39			
COCCOc1ccc(Cc2cnc(N)nc2N)cc1	3.08	4.77			
CS(=O)(=O)Oc1cccc(Cc2cnc(N)nc2N)c1			3.34	5.28	
COc1ccc(Cc2cnc(N)nc2N)cc1OC [DIAVERIDINE]	3.54	5.41			
COCCOc1c(OC)cc(Cc2cnc(N)nc2N)cc1OC [TETROXOPRIM]	3.16	4.2			
